According to ChEMBL document CHEMBL2046427, “Nonhematotoxic naphthalene diimide modified by polyamine: synthesis and biological evaluation” (J Med Chem, 2012):
The source made the active and inactive calls. The calls are words filed in the database; no cut-off is given here.

What was measured:
HepG2 [1] = assay: Cytotoxicity against human HepG2 cells after 48 hrs by MTT assay; format: functional, cell-based; settings: HepG2, 48 h
How it was run: (§1)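 MTT conversion assay at 37 °C, 5% CO₂. […] Inhibition relative to untreated cells as 100%; IC50 by linear regression, mean of three independent experiments.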

MDA-MB-231 = assay: Cytotoxicity against human MDA-MB-231 cells after 48 hrs by MTT assay; format: functional, cell-based; settings: MDA-MB-231, 48 h; how it was run: as §1
HCT-116 = assay: Cytotoxicity against human HCT116 cells after 48 hrs by MTT assay; format: functional, cell-based; settings: HCT-116, 48 h; how it was run: as §1
Mus musculus [2] = assay: Toxicity in mouse H22 cells bearing Kunming mouse assessed pathological changes in lung at 5 mg/kg, iv administered for 7 days measured on day 8 by hematoxylin and eosin staining relative to vehicle treated control; format: organism-based; design: dose 5 mg/kg, route intravenous; settings: in vivo, 168 h
How it was run: (§2)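 Tumour-bearing mice dosed iv for 7 consecutive days, killed on day 8; heart, liver, kidney, brain, lung and spleen removed, fixed in 10% formaldehyde 24 h, paraffin-embedded, sectioned and H&E stained for histopathological change versus saline controls.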

Mus musculus [3] = assay: Toxicity in mouse H22 cells bearing Kunming mouse assessed as decrease in red blood cells number at 5 mg/kg, iv administered for 7 days measured on day 8 relative to vehicle treated control; format: organism-based; design: dose 5 mg/kg, route intravenous; settings: in vivo, 168 h
How it was run: (§3)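 Tumour-bearing mice (10 per group) dosed iv for 7 consecutive days; killed on day 8. Blood and bone marrow collected; platelet, RBC, WBC and bone marrow cell counts determined with a Coulter counter. Mean SD versus saline control; Student's t test or ANOVA with q test.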

K562 = assay: Cytotoxicity against human K562 cells after 48 hrs by MTT assay; format: functional, cell-based; settings: K562, 48 h; how it was run: as §1
H22 [4] = assay: Antitumor activity against mouse H22 cells xenografted in Kunming mouse assessed as tumor growth inhibition at 5 mg/kg, iv administered on day 8 post-tumor injection for 7 days measured on day 16 relative to vehicle treated control; format: functional; settings: read-out: GI
How it was run: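 Male Kunming mice, 5 weeks, 18−22 g, injected sc with 2 × 10⁶ H22 cells. From day 8, randomized groups got caudal vein injection (0.2 or 5 mg/kg, or physiologic saline) for 7 consecutive days. On day 16 tumours excised and weighed; inhibitory rate (%) = [(A − B)/A] × 100 using mean tumour weights of control (A) and treated (B). Tumours formalin-fixed, H&E-stained.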

H22 [5] = assay: Antitumor activity against mouse H22 cells xenografted in Kunming mouse assessed as median survival time at 5 […], iv administered 24 hrs post-tumor injection for 7 days (reference value: 12.7 +/- 2.5 days); format: functional
How it was run: (§4)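 Kunming mice bearing H22 cells; iv (caudal vein) dosing or physiologic saline control started 24 h after inoculation and given for 7 consecutive days. Median survival time recorded per group; activity judged as increase in lifespan versus saline control.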

H22 [6] = assay: Antimetastatic activity against mouse H22 cells xenografted in Kunming mouse assessed as decrease in lung metastasis focuses number at 5 mg/kg, iv administered on day 11 post-tumor injection for 7 days measured on day 18 by hematoxylin and eosin staining relative to vehicle treated control; format: functional, organism-based; design: dose 5 mg/kg
Mus musculus [7] = assay: Toxicity in mouse H22 cells bearing Kunming mouse assessed pathological changes in liver at 5 mg/kg, iv administered for 7 days measured on day 8 by hematoxylin and eosin staining relative to vehicle treated control; format: organism-based; design: dose 5 mg/kg, route intravenous; settings: in vivo, 168 h; how it was run: as §2
Mus musculus [8] = assay: Toxicity in mouse H22 cells bearing Kunming mouse assessed as decrease in white blood cells number at 5 mg/kg, iv administered for 7 days measured on day 8 relative to vehicle treated control; format: organism-based; design: dose 5 mg/kg, route intravenous; settings: in vivo, 168 h; how it was run: as §3
Mus musculus [9] = assay: Toxicity in mouse H22 cells bearing Kunming mouse assessed as weight loss at 5 mg/kg, iv administered for 7 days measured on day 8 relative to vehicle treated control; format: organism-based; design: dose 5 mg/kg, route intravenous; settings: in vivo, 168 h
How it was run: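 Body weight monitored in tumour-bearing mice during 7 consecutive days of iv dosing (10 per group), as a sign of dose-limiting toxicity versus saline-treated controls; mice killed on day 8.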

Mus musculus [10] = assay: Toxicity in mouse H22 cells bearing Kunming mouse assessed as change in spleen index number at 5 mg/kg, iv administered for 7 days measured on day 8 relative to vehicle treated control; format: organism-based; design: dose 5 mg/kg, route intravenous; settings: in vivo, 168 h
How it was run: (§5)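 Tumour-bearing mice (10 per group) dosed iv for 7 consecutive days, killed on day 8; spleen and thymus removed and weighed. Organ index (%) = (organ weight/body weight) × 100, compared with saline-treated controls.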

HepG2 [11] = assay: Cytotoxicity against human HepG2 cells assessed as mitochondrial permeability augmentation after 48 hrs by fluorescence-based high-content screening assay; format: functional, cell-based
How it was run: (§6)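 HepG2 seeded 5 × 10³/well; after 12 h treated at 1, 5, 10, 15 and 30 μM for 48 h. Multiparameter cytotoxicity kit staining imaged by high-content screening: Hoechst 33342 for nuclear morphology, permeability dye (green nuclei) for membrane integrity, mitochondrial potential dye, and a weak-base dye for lysosomal mass/pH.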

HepG2 [12] = assay: Cytotoxicity against human HepG2 cells assessed as acruement in lysosomal mass/pH after 48 hrs by fluorescence-based high-content screening assay; format: functional, cell-based; how it was run: as §6
Mus musculus [13] = assay: Toxicity in mouse H22 cells bearing Kunming mouse assessed as change in thymus index number at 5 mg/kg, iv administered for 7 days measured on day 8 relative to vehicle treated control; format: organism-based; design: dose 5 mg/kg, route intravenous; settings: in vivo, 168 h; how it was run: as §5
H22 [14] = assay: Antitumor activity against mouse H22 cells xenografted in Kunming mouse assessed as decrease in cell survival at 5 mg/kg, iv administered on day 8 post-tumor injection for 7 days measured on day 16 relative to vehicle treated control; format: functional, organism-based; design: dose 5 mg/kg
Mus musculus [15] = assay: Toxicity in mouse H22 cells bearing Kunming mouse assessed pathological changes in kidney at 5 mg/kg, iv administered for 7 days measured on day 8 by hematoxylin and eosin staining relative to vehicle treated control; format: organism-based; design: dose 5 mg/kg, route intravenous; settings: in vivo, 168 h; how it was run: as §2
Mus musculus [16] = assay: Hematotoxicity in mouse H22 cells bearing Kunming mouse assessed as decrease in bone marrow cell numbers at 5 mg/kg, iv administered for 7 days measured on day 8 relative to vehicle treated control; format: organism-based; design: dose 5 mg/kg, route intravenous; settings: in vivo, 168 h; how it was run: as §3
H22 [17] = assay: Antimetastatic activity against mouse H22 cells xenografted in Kunming mouse assessed as tumor weight at 5 mg/kg, iv administered on day 11 post-tumor injection for 7 days measured on day 18 (reference value: 0.34 +/- 0.15 g); format: functional
H22 [18] = assay: Antimetastatic activity against mouse H22 cells xenografted in Kunming mouse assessed as decrease in lung metastases nodus number at 5 mg/kg, iv administered on day 11 post-tumor injection for 7 days measured on day 18 by hematoxylin and eosin staining relative to vehicle treated control; format: functional, organism-based; design: dose 5 mg/kg
HepG2 [19] = assay: Cytotoxicity against human HepG2 cells assessed as decrease in mitochondrial membrane potential after 48 hrs by fluorescence-based high-content screening assay; format: functional, cell-based; how it was run: as §6
H22 [20] = assay: Antitumor activity against mouse H22 cells xenografted in Kunming mouse assessed as median survival time at 5 […], iv administered 24 hrs post-tumor injection for 7 days relative to vehicle treated control; format: functional; how it was run: as §4
HepG2 [21] = assay: Cytotoxicity against human HepG2 cells assessed as cell nuclear shrinkage after 48 hrs by Hoechst 33342-based fluorescence-based high-content screening assay; format: functional; how it was run: as §6
Mus musculus [22] = assay: Toxicity in mouse H22 cells bearing Kunming mouse assessed pathological changes in heart at 5 mg/kg, iv administered for 7 days measured on day 8 by hematoxylin and eosin staining relative to vehicle treated control; format: organism-based; design: dose 5 mg/kg, route intravenous; settings: in vivo, 168 h; how it was run: as §2
Mus musculus [23] = assay: Toxicity in mouse H22 cells bearing Kunming mouse assessed as decrease in platelet number at 5 mg/kg, iv administered for 7 days measured on day 8 relative to vehicle treated control; format: organism-based; design: dose 5 mg/kg, route intravenous; settings: in vivo, 168 h; how it was run: as §3
Mus musculus [24] = assay: Toxicity in mouse H22 cells bearing Kunming mouse assessed pathological changes in brain at 5 mg/kg, iv administered for 7 days measured on day 8 by hematoxylin and eosin staining relative to vehicle treated control; format: organism-based; design: dose 5 mg/kg, route intravenous; settings: in vivo, 168 h; how it was run: as §2
Mus musculus [25] = assay: Toxicity in mouse H22 cells bearing Kunming mouse assessed pathological changes in spleen at 5 mg/kg, iv administered for 7 days measured on day 8 by hematoxylin and eosin staining relative to vehicle treated control; format: organism-based; design: dose 5 mg/kg, route intravenous; settings: in vivo, 168 h; how it was run: as §2

`NCCCNCCCCNCCCN1C(=O)c2ccc(-c3ccc4c(c3)C(=O)N(CCCNCCCCNCCCN)C4=O)cc2C1=O` was tested, and the IC50 (HepG2 [1]) was > 50 µM and the IC50 (MDA-MB-231) was > 50 µM.

For `NCCCNCCCNCCCN1C(=O)c2ccc(-c3ccc4c(c3)C(=O)N(CCCNCCCNCCCN)C4=O)cc2C1=O`, the IC50 (HepG2 [1]) was > 50 µM, the IC50 (HCT-116) was > 50 µM and the IC50 (MDA-MB-231) was > 50 µM.

`CN(C)CCN1C(=O)c2cccc3cc(N)cc(c23)C1=O` [AMONAFIDE] was tested, and the Activity (Mus musculus [2]) was “Non-toxic”, the Activity (Mus musculus [3]) was “Toxic” and the IC50 (K562) was 31.7 µM. For the same molecule, the IC50 (HepG2 [1]) was 36 µM, the inhibition in vivo at 5 mg/kg (H22 [4]) was 44.7% and the MST (H22 [5]) was 18.9 days. The Activity (H22 [6]) was “Active”, the Activity (Mus musculus [7]) was “Non-toxic” and the Activity (Mus musculus [8]) was “Toxic”. For the same molecule, the IC50 (HCT-116) was 32 µM, the Activity (Mus musculus [9]) was “Toxic” and the Activity (Mus musculus [10]) was “Toxic”. For the same molecule, the Activity (HepG2 [11]) was “Dose-dependent effect”, the Activity (HepG2 [12]) was “Dose-dependent effect” and the Activity (Mus musculus [13]) was “Toxic”. The Activity (H22 [14]) was “Active”, the Activity (Mus musculus [15]) was “Non-toxic” and the Activity (Mus musculus [16]) was “Toxic”. The Activity (H22 [17]) was 0.29 g, the IC50 (MDA-MB-231) was 42 µM and the Activity (H22 [18]) was “Active”. For the same molecule, the Activity (HepG2 [19]) was “Dose-dependent effect”, the Ratio (H22 [20]) was 1.5 and the Activity (HepG2 [21]) was “Dose-dependent effect”. The Activity (Mus musculus [22]) was “Non-toxic”, the Activity (Mus musculus [23]) was “Toxic” and the Activity (Mus musculus [24]) was “Non-toxic”. For the same molecule, the Activity (Mus musculus [25]) was “Non-toxic”.

With `NCCCNCCCNCCCN1C(=O)c2cccc3c(-c4ccccc4)ccc(c23)C1=O` the IC50 (K562) was 14.4 µM, the IC50 (HepG2 [1]) was 15.6 µM and the IC50 (MDA-MB-231) was 14.6 µM.

With `NCCCNCCCCNCCCN1C(=O)c2cccc3c(-c4ccccc4)ccc(c23)C1=O` the IC50 (K562) was 14.2 µM, the IC50 (HepG2 [1]) was 15.8 µM and the IC50 (MDA-MB-231) was 14.5 µM.

With `NCCCCNCCCCNCCCCN1C(=O)c2ccc3c4c(ccc(c24)C1=O)C(=O)N(CCCCNCCCCNCCCCN)C3=O` the IC50 (K562) was 28 µM, the IC50 (HepG2 [1]) was > 50 µM and the IC50 (MDA-MB-231) was > 50 µM.

With `NCCCNCCCN1C(=O)c2ccc3c4c(ccc(c24)C1=O)C(=O)N(CCCNCCCN)C3=O` the IC50 (K562) was 1.01 µM, the IC50 (HepG2 [1]) was 2.83 µM and the IC50 (HCT-116) was 5.02 µM. It also gave an IC50 (MDA-MB-231) of 2.95 µM.
